# Compound activity as filed in PubChem.
# In the library only some 1.6% were active in any assay of this set; here they are far more common.
# Diaph act CS – counter-screen for diaphorase-based assays: diaphorase activators and chemical reducers | AID 1229 | activation factor at 20 µM | Diaphorase/resazurin coupled assay, resorufin fluorescence, 16 min; hits give high values; 1 = vehicle wells, 0 = NADH-free wells | 190,000 compounds, 0.005% hits;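 active means diaphorase activity raised at least twofold by the compound at 20 µM; inactive means activation factor below 2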
#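 System – purified diaphorase enzyme from Clostridium kluyveri · Input – enzyme 0.07 U/mL final · Also added – final NADH 0.114 mM, resazurin 0.1 mM · Measured by – fluorescence of resorufin, 544 nm excitation, 590 nm emission · Timing – 16 min enzyme reaction, ambient temperature · Measure – resorufin increase flagging diaphorase activators or reducers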
# ABCG2 block – human ABCG2 inhibition, ABCB1 as counter-screen. Q9UNQ0. IgMXP3 cells, JC-1 efflux, flow cytometry. inhibition, % at 6.6 µM. 190,000 compounds, 0.1% hits. AID 1325;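 active means inhibition above 80%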;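 further: 0% = DMSO and 100% = nicardipine control wells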
#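 Times: 10 min at 25 °C | Test system: Two drug-resistant human cell lines, ABCG2 and ABCB1 | Quantity: 3 million cells/mL final, two lines in 1:1 ratio | Signal: Flow cytometry, 530 nm JC-1 signal | Dosing: Compound at 6.6 µM | Controls: Nicardipine and DMSO wells | Reagent: JC-1 as fluorescent efflux pump substrate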
# Efa HMGR inh – blocks class II HMG-CoA reductase of Enterococcus faecalis; purified E. faecalis HMGR, NADPH absorbance 340 nm kinetic; inhibition, % at 10 µM; 190,000 compounds, 0.41% hits; AID 1066;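 active means inhibition above a set limit, the median over all tested compounds plus 3 SD, cut at about 9.5% in these data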;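 further: enzyme runs in reverse so mevalonate oxidation gives rising NADPH absorbance; 0% = complete reaction with DMSO and 100% = background rate lacking mevalonate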
# ABCB1 block – human ABCB1 inhibition, ABCG2 as counter-screen. CCRF-Adr cells, JC-1 efflux, flow cytometry. P08183. 190,000 compounds, 0.067% hits. inhibition, % at 6.6 µM. AID 1326; in the data active means inhibition above about 40%;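 further: 0% = vehicle and 100% = reference inhibitor; higher value means more JC-1 retained so stronger ABCB1 efflux block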
# Target sequence (P08183 whole entry, looked up): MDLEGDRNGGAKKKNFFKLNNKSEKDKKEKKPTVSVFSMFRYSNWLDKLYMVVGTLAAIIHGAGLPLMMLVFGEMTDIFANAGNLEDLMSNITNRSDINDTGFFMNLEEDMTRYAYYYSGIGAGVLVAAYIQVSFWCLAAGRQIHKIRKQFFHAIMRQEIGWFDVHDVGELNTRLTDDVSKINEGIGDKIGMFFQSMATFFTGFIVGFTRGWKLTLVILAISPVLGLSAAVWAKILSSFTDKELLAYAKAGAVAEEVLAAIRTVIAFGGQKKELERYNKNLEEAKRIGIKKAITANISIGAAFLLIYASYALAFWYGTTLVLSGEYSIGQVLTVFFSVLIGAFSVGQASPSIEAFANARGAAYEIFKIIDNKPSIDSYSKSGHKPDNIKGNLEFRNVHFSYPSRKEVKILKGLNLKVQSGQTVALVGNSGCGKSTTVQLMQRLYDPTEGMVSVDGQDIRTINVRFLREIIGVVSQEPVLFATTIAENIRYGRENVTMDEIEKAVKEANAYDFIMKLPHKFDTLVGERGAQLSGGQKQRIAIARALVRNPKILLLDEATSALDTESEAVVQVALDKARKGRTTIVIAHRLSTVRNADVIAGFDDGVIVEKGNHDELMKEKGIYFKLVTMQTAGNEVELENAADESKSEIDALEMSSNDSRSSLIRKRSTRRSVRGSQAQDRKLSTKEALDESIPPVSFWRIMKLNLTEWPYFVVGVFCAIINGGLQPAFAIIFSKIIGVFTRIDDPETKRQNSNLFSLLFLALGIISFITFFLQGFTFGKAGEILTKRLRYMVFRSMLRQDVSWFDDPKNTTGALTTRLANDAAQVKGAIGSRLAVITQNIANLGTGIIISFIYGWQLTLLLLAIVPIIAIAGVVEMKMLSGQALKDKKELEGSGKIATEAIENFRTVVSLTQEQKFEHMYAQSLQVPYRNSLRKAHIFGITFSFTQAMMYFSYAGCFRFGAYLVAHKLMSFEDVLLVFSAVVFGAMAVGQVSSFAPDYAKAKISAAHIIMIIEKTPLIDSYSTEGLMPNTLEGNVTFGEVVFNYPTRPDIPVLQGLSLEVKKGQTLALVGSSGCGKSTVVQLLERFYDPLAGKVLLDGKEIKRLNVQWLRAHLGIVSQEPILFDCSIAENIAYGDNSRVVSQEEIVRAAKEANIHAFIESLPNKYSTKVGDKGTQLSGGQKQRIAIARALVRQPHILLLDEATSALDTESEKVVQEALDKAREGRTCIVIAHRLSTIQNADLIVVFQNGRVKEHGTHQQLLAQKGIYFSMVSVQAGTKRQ
# p47phox inh – inhibitors of human p47phox binding; 220,000 compounds, 0.53% hits; inhibition, % at 24.7 µM; p47phox/p22phox peptide binding, fluorescence polarization, 2 h; P14598;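 active means inhibition above about 30%, limit read from the data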;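 further: 0% = p47phox with labelled peptide and 100% = labelled peptide alone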
# Diaphorase inh – counter-screen for diaphorase-based assays: diaphorase inhibitors and chemical oxidizers; diaphorase resazurin-to-resorufin fluorescence, NADH, 16 min; bacterial (C. kluyveri) enzyme, not human; inhibition, % at 20 µM; 190,000 compounds, 0.69% hits; AID 1217;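 active means primary screen inhibition at 20 µM above a set limit, cut at about 50% in these data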;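 further: plate controls were DMSO with full reaction for no effect and wells lacking NADH for full effect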
#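 Benchmarks: positive control wells lacking NADH, neutral wells with DMSO only. System: bacterial diaphorase enzyme (C. kluyveri). Input: 0.14 U/mL diaphorase, enzyme working solution. Detection: resorufin fluorescence, excitation 544 nm, emission 590 nm. Times: 16-min room-temperature incubation before reading.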
# An asterisk follows results filed as active; / = no result given.
SMILES,Diaph act CS,ABCG2 block,Efa HMGR inh,ABCB1 block,p47phox inh,Diaphorase inh
Cc1ccc(Cn2cc(SCC(N)=O)c3ccccc32)cc1,1,1.4,0.5,0.9,37.1*,-0.6
CCOC(=O)c1nnn2c1nc(N1CCCCC1)c1ccccc12,/,/,/,/,-2.7,/
COc1ccc2c(=O)c3c(=O)n(-c4ccc(C)cc4)c(-c4ccccc4)nc3oc2c1,/,/,/,/,-8.4,/
CCCCOc1ccc2c(c1)/C(=C(\C(Cl)=C(Cl)Cl)[N+](=O)[O-])N2,0.5,-1.8,-4.5,-0.7,-28.9,50.3*
CCn1c(SCC(=O)c2ccc(O)c(O)c2)nnc1-c1ccccc1OC,0.6,-0.2,3.1,-0.1,70.4*,39.6
O=C(Cc1n[nH]c(=O)c2ccccc12)NCc1ccccn1,0.9,5.3,10.4*,0.6,-18.3,11.4
COc1ccc(CNC(=O)c2sc(=S)n(-c3ccccc3)c2N)cc1,/,/,/,/,-10.5,/
C/C(=N\NC(=S)NC(C)C)c1ccc(-n2ccnc2)cc1,0.9,4.1,0.5,0.4,-0.1,10.4
O=C(Nc1ccc(-c2cn3c(n2)SCC3)cc1)c1ccc2c(c1)OCO2,0.8,-0.3,13.1*,-0.4,-19.2,17.0
N#C/C(=C\N1CCN(Cc2ccc3c(c2)OCO3)CC1)c1nc2ccccc2s1,0.8,15.8,-8.7,13.3,-93.0,22.9
Nc1ccc(-n2nnnc2-c2ccco2)cc1,0.9,-0.8,1.1,-0.3,59.1*,12.0
COc1ncnc2c1oc1nc(C(C)C)c3c(c12)CC(C)(C)OC3,0.1,2.5,3.8,0.4,-9.7,88.5*
COC(=O)c1cccc(Cn2nnc3ccccc3c2=O)c1,0.9,-0.1,-0.5,-0.1,114.0*,12.6
C(=N\Nc1ncnc2sc3c(c12)CCC3)/c1cccs1,0.9,9.4,-2.7,1.0,-65.2,10.2
CCN1CCN(CCCNC(=O)c2ccc(/C=C3/Sc4ccccc4N(Cc4ccccc4F)C3=O)cc2)CC1,1.6,4.0,-1.5,5.6,89.9*,-62.2
CCOC(=O)C1(C)NC(c2cc(OC)c(OC)c(OC)c2)C2C(=O)N(CC)C(=O)C21 (stereo unspecified),1,1.6,-3.3,0.2,-15.1,4.8
Cc1ccc2nc3c(cc(C(=O)NCc4ccco4)c(=N)n3Cc3ccco3)c(=O)n2c1,/,0.4,-4.9,0.5,15.7,/
CCc1nc2ccc(C(=O)Nc3cccc(C(C)=O)c3)cc2nc1CC,0.9,1.6,-8.2,0.4,-9.2,13.8
COc1ccc(Cc2nc(C(=O)NCc3ccccc3OC)cs2)cc1,0.8,1.3,/,0.5,31.3*,23.3
O=C1C2CCCN2c2ccc(S(=O)(=O)N3CCOCC3)cc2N1Cc1cccc(C(F)(F)F)c1 (stereo unspecified),0.8,2.1,-8.4,0.9,-106.0,15.1
COC(=O)c1sc(N2C(=O)c3oc4ccccc4c(=O)c3C2c2cccs2)nc1C (stereo unspecified),0.7,0.9,2.9,0.5,49.5*,25.4
CCC/S(C)=N/S(=O)(=O)c1ccc(C)cc1 (stereo unspecified),0.8,1.8,2.0,1.1,1.8,17.1
CN(C)S(=O)(=O)c1cc(NC(=O)COC(=O)Cc2ccc(Br)cc2)ccc1Cl,0.8,0.7,-1.4,1.2,-3.3,18.3
Cc1ccc(S(=O)(=O)NC(CC(=O)N2CCc3ccccc32)c2ccco2)cc1 (stereo unspecified),0.8,14.7,-0.2,1.4,0.6,17.2
CSc1nc(O)c(C(c2cccc([N+](=O)[O-])c2)c2c(O)nc(SC)[nH]c2=O)c(=O)[nH]1,1,0.1,-1.8,0.1,-7.0,0.3
SMILES,Diaph act CS,ABCG2 block,Efa HMGR inh,ABCB1 block,p47phox inh,Diaphorase inh
COCc1cc(C)n(CC(=O)OC)c(=O)c1C#N,0.9,-0.1,13.6*,0.4,-6.8,9.3
CC1=C(C#N)c2nc(N)c(C#N)c(C)c2/C1=C\c1ccc(-c2ccccc2C(=O)O)o1,0.4,-8.0,-3.9,-2.3,37.1*,62.1*
Oc1ccc(-c2csc(-c3ccccc3)n2)cc1O,0.3,3.8,1.6,0.1,-14.4,71.3*
O=c1c2oc3ccccc3c2[nH]c(=S)n1-c1ccccc1,0.3,-0.9,0.0,-0.4,-49.1,66.5*
NC(=O)CSc1cn(Cc2ccccc2)c2ccccc12,0.9,0.4,2.2,0.1,-12.7,5.6
CCOc1ccc2c(c1)/C(=C(\C(Cl)=C(Cl)Cl)[N+](=O)[O-])N2,0.5,-0.5,2.1,-0.4,-14.3,51.1*
CCOc1ccc2c(c1)/C(=N/N1C(=O)c3ccccc3C1=O)C(=O)N2,1.2,8.1,-0.8,-0.3,3.9,-15.4
COCC(=O)Nc1ccc(C(N)=O)cc1,0.9,0.0,-10.3,0.0,-4.5,9.2
CCc1nnc(NC(=O)c2ccc(S(=O)(=O)N(C)c3ccccc3)cc2)o1,0.9,1.7,-0.5,-0.6,-4.8,8.2
Cc1[nH]n(S(=O)(=O)Cc2ccccc2)c(=O)c1N=Nc1ccccc1Cl,0.9,4.2,10.0*,0.6,-11.6,8.7
Cc1ccc(Cl)cc1N=C(N)N=C(N)N,1,1.5,14.9*,0.4,-4.7,4.2
Oc1cccc(/C=N/NC(=S)NCCN2CCOCC2)c1O,0.3,2.3,-2.9,0.0,-6.3,66.3*
Cc1ccc(-c2ccnc(=S)[nH]2)cc1,0.3,0.9,0.2,0.3,1.0,66.7*
Cc1ccccc1N=Nc1c(C)[nH]n(-c2ccccc2)c1=O,0.8,2.1,-5.8,0.5,-10.2,18.2
CCC1=NN2C(=N)/C(=C/c3c(C)nn(-c4ccccc4)c3Cl)C(=O)N=C2S1,0.9,1.8,-1.1,0.1,-14.3,6.5
Cc1[nH]c2ccccc2c1C(C[N+](=O)[O-])c1ccco1 (stereo unspecified),0.5,10.8,0.8,0.4,-6.8,51.0*
O=C(O)c1cc([N+](=O)[O-])ccc1NCCc1ccccc1,/,/,/,/,-6.7,/
Cc1ccc(/C=C2\SC(=S)N(/N=C/c3cc([N+](=O)[O-])ccc3O)C2=O)o1,0.4,-5.8,1.9,-1.6,-10.1,62.9*
COc1ccc(C2C(C#N)=C(N)Oc3cc4c(cc32)OCO4)cc1 (stereo unspecified),0.8,2.4,-5.0,0.6,64.3*,20.1
Cc1ccc(NC(=O)/C(=C\c2ccc([N+](=O)[O-])cc2)NC(=O)c2ccccc2)cc1,1.1,20.7,-4.9,1.9,-7.8,-5.2
COc1cccc(-c2csc(N3CCN(C(=O)C4CCCCC4)CC3)n2)c1,0.8,4.7,-0.4,-0.1,-11.7,16.6
COc1ccc(/C=C(\C#N)C(=O)Nc2ccc3[nH]c(=O)[nH]c3c2)cc1,/,/,/,/,-5.3,/
O=C(NCCN1CCOCC1)c1ccc2c(c1)N(Cc1ccccc1F)C(=O)c1ccccc1S2,0.9,0.9,0.9,9.2,-13.8,9.1
